Test results published in ChEMBL document CHEMBL3259711, “Synthesis, anti-HIV and cytostatic evaluation of 3'-deoxy-3'-fluorothymidine (FLT) pro-nucleotides” (Bioorg Med Chem Lett, 2014).

Tests used:
CCRF-CEM [1] = assay: Cytostatic activity against thymidine kinase-deficient human CEM cells assessed as inhibition of cell proliferation after 48 hrs by Coulter counter analysis; format: functional, cell-based
In short: (§1)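 Tumour cells ((5–7.5) × 10⁴ per well) grown with test compound for 48 h at 37 °C, humidified CO₂; cells counted by Coulter counter. IC₅₀ = concentration inhibiting proliferation by 50%. Means of at least 2–3 independent experiments.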

[2] = system: Human immunodeficiency virus 2; assay: Antiretroviral activity against HIV-2 ROD infected in thymidine kinase-deficient human CEM cells assessed as inhibition of virus-induced giant cell formation after 4 to 5 days by microscopic analysis; format: functional, organism-based; details: Human immunodeficiency virus 2, ISOLATE ROD, CCRF-CEM
In short: (§2)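 CEM cells (~3 × 10⁵/mL; wild-type or thymidine kinase-deficient) infected with 100 CCID₅₀/mL HIV-1(IIIB) or HIV-2(ROD) with serial compound dilutions; 4–5 days at 37 °C, humidified CO₂. Syncytium (giant cell) formation scored microscopically; EC₅₀ = concentration inhibiting giant cell formation by 50%. Means of at least 2–3 independent experiments.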

CCRF-CEM [3] = assay: Cytostatic activity against human CEM/0 cells expressing thymidine kinase assessed as inhibition of cell proliferation after 48 hrs by Coulter counter analysis; format: functional, cell-based; in short: as §1
[4] = system: Human immunodeficiency virus 2; assay: Antiretroviral activity against HIV-2 ROD infected in human CEM/0 cells expressing thymidine kinase assessed as inhibition of virus-induced giant cell formation after 4 to 5 days by microscopic analysis; format: functional, organism-based; details: Human immunodeficiency virus 2, ISOLATE ROD, CCRF-CEM; in short: as §2
L1210 = assay: Cytostatic activity against mouse L1210 cells assessed as inhibition of cell proliferation after 48 hrs by Coulter counter analysis; format: functional, cell-based; details: L1210, 48 h; in short: as §1
[5] = system: Human immunodeficiency virus 1; assay: Antiretroviral activity against HIV-1 3B infected in human CEM/0 cells expressing thymidine kinase assessed as inhibition of virus-induced giant cell formation after 4 to 5 days by microscopic analysis; format: functional, organism-based; details: Human immunodeficiency virus 1, 3B, CCRF-CEM; in short: as §2
CCRF-CEM [6] = assay: Cytostatic activity against thymidine kinase-deficient human CEM cells assessed as inhibition of cell proliferation at EC50 after 48 hrs by Coulter counter analysis; format: cell-based
[7] = Cytostatic activity against human CEM/0 cells expressing thymidine kinase assessed as inhibition of cell proliferation at EC50 after 48 hrs by Coulter counter analysis; format: cell-based; details: ccrf-cem
[8] = system: Human immunodeficiency virus 2; assay: Ratio of EC50 for HIV-2 ROD infected in thymidine kinase-deficient human CEM cells to EC50 for HIV-2 ROD infected in human CEM/0 cells expressing thymidine kinase; format: functional, ISOLATE ROD, CCRF-CEM

SMILES	EC50 [2] [µM]	EC50 [4] [µM]	EC50 [5] [µM]	IC50 (CCRF-CEM [1]) [µM]	IC50 (CCRF-CEM [3]) [µM]	IC50 (L1210) [µM]	Activity (CCRF-CEM [6])	Activity [7]	Ratio EC50 [8]
COC(=O)[C@H](C)NP(=O)(OC[C@H]1O[C@@H](n2cc(C)c(=O)[nH]c2=O)C[C@@H]1F)Oc1ccccc1 (some centres undefined)	4.7	1.3	0.55	> 250	> 250	8.2			
Cc1cn([C@H]2C[C@H](F)[C@@H](COP(=O)(N[C@@H](C)C(=O)OC(C)C)Oc3ccccc3)O2)c(=O)[nH]c1=O (some centres undefined)	28	1.1	0.75	> 250	145	23			
Cc1cn([C@H]2C[C@H](F)[C@@H](COP(=O)(N[C@@H](C)C(=O)OC(C)(C)C)Oc3ccccc3)O2)c(=O)[nH]c1=O (some centres undefined)	> 50	0.9	0.29	> 250	124	6.3			
COC(=O)[C@H](C)NP(=O)(OC[C@H]1O[C@@H](n2cc(C)c(=O)[nH]c2=O)C[C@@H]1F)Oc1cccc2ccccc12 (some centres undefined)	3	0.65	0.43	112	66	3			
CCOC(=O)[C@H](C)NP(=O)(OC[C@H]1O[C@@H](n2cc(C)c(=O)[nH]c2=O)C[C@@H]1F)Oc1cccc2ccccc12 (some centres undefined)	5.2	0.18	0.16	138	81	6			
Cc1cn([C@H]2C[C@H](F)[C@@H](COP(=O)(N[C@@H](C)C(=O)OC(C)C)Oc3cccc4ccccc34)O2)c(=O)[nH]c1=O (some centres undefined)	> 50	1	0.56	> 250	206	24			
Cc1cn([C@H]2C[C@H](F)[C@@H](COP(=O)(N[C@@H](C)C(=O)OC(C)(C)C)Oc3cccc4ccccc34)O2)c(=O)[nH]c1=O (some centres undefined)	> 50	4.7	2.3	> 250	148	36			
COP(=O)(N[C@@H](C)C(=O)OCc1ccccc1)OC[C@H]1O[C@@H](n2cc(C)c(=O)[nH]c2=O)C[C@@H]1F (some centres undefined)	89	1.6	0.65	> 250	100	43			
Cc1cn([C@H]2C[C@H](F)[C@@H](COP(=O)(N[C@@H](C)C(=O)OCC(C)(C)C)N[C@@H](C)C(=O)OCC(C)(C)C)O2)c(=O)[nH]c1=O	20	0.045	0.017	43	66	3.8			
Cc1cn([C@H]2C[C@H](F)[C@@H](CO)O2)c(=O)[nH]c1=O [ALOVUDINE]	> 50	0.018	0.0062	> 250	39	0.081			> 1000

These reach a lower EC50 [2]. Values come first.

EC50 [2] [µM]	EC50 [4] [µM]	EC50 [5] [µM]	SMILES	IC50 (CCRF-CEM [1]) [µM]	IC50 (CCRF-CEM [3]) [µM]	IC50 (L1210) [µM]	Activity (CCRF-CEM [6])	Activity [7]	Ratio EC50 [8]
2.1	0.18	0.12	Cc1cn([C@H]2C[C@H](F)[C@@H](COP(=O)(N[C@@H](C)C(=O)OCc3ccccc3)Oc3cccc4ccccc34)O2)c(=O)[nH]c1=O (some centres undefined)	57	54	5.2			
2	0.18	0.13	Cc1cn([C@H]2C[C@H](F)[C@@H](COP(=O)(N[C@@H](C)C(=O)OCc3ccccc3)Oc3ccccc3)O2)c(=O)[nH]c1=O (some centres undefined)	172	117	5.8			
2	0.14	0.048	Cc1cn([C@H]2C[C@H](F)[C@@H](COP(=O)(N[C@@H](C)C(=O)OC3CCCCC3)Oc3cccc4ccccc34)O2)c(=O)[nH]c1=O (some centres undefined)	20	13	2.9	Non-toxic	Non-toxic	
1.3	0.24	0.1	CCOC(=O)[C@H](C)NP(=O)(OC[C@H]1O[C@@H](n2cc(C)c(=O)[nH]c2=O)C[C@@H]1F)Oc1ccccc1 (some centres undefined)	> 250	> 250	4.4			
1	0.13	0.036	Cc1cn([C@H]2C[C@H](F)[C@@H](COP(=O)(N[C@@H](C)C(=O)OCc3ccccc3)N[C@@H](C)C(=O)OCc3ccccc3)O2)c(=O)[nH]c1=O	22	17	1.2	Non-toxic	Non-toxic	
0.87	0.08	0.032	Cc1cn([C@H]2C[C@H](F)[C@@H](COP(=O)(N[C@@H](C)C(=O)OCC(C)(C)C)Oc3cccc4ccccc34)O2)c(=O)[nH]c1=O (some centres undefined)	20	14	1.9	Non-toxic	Non-toxic	10
